From publication PMC3625064 (Molecular cell, 2012) come the findings set out here.

T1: LSD2 (Homo sapiens, UniProt Q8NB78)
T1 sequence (Q8NB78 1-822): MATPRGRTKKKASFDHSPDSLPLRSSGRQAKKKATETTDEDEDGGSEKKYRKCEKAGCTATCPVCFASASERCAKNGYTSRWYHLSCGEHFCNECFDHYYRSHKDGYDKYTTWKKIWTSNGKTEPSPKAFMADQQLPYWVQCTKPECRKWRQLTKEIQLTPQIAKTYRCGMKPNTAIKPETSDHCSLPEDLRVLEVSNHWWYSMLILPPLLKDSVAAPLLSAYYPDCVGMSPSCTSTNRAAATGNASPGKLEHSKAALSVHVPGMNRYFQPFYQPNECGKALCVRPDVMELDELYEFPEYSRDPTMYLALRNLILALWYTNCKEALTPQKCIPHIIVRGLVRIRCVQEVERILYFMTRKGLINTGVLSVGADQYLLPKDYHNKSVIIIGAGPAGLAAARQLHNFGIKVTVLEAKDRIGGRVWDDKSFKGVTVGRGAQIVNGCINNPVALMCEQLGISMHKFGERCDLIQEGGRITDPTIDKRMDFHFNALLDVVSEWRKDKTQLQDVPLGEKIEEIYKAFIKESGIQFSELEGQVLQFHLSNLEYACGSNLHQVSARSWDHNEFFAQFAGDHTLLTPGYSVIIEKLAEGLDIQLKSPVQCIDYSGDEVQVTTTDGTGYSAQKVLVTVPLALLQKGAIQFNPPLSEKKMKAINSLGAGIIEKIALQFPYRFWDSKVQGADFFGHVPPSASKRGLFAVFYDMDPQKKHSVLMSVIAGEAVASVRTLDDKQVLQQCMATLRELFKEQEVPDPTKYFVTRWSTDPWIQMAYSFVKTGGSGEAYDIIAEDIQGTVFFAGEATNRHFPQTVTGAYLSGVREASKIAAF

T2: recombinant hexa-His-tagged LSD2 (human, UniProt Q8NB78 1-822)
T2 sequence (looked up): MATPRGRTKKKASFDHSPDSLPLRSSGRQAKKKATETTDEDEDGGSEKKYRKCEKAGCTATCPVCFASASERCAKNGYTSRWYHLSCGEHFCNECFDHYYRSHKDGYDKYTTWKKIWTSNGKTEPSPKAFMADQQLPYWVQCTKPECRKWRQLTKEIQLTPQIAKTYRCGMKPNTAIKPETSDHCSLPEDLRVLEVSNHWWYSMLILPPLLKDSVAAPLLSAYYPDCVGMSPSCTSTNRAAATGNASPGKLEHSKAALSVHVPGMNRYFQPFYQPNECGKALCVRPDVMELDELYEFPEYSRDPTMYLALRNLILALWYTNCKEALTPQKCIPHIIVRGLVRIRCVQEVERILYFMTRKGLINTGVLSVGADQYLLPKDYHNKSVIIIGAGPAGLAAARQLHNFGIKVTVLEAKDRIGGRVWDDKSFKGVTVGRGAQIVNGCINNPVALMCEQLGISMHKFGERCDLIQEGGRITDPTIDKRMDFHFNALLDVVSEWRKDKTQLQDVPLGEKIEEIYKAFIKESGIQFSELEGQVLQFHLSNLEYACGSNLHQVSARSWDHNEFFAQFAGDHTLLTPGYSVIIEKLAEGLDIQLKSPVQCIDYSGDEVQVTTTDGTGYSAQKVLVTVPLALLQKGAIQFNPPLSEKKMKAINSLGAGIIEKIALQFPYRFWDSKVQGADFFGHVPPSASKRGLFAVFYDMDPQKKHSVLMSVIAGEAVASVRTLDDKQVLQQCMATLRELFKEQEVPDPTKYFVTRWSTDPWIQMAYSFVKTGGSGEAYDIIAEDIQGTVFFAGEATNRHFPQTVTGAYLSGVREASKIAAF

B1: NP.d9: deletion of amino acids 214–222 from NP.d3 (protein)
chain: SERGSKSPLKRAQEQSPRKRGRPPKDEKDLTIPESSTVKGMMAGPMAAFKWQPTASEPVKDASQTEKPAVCYQAITKKLKICEEETGSTSIQ
modifications: left off: GST, end not stated, kept
B2: NP.d5: dehydrogenase domain, residues 262–553; GST-tagged (protein)
chain: SITPTDKKIGFLGLGLMGSGIVSNLLKMGHTVTVWNRTAEKCDLFIQEGARLGRTPAEVVSTCDITFACVSDPKAAKDLVLGPSGVLQGIRPGKCYVDMSTVDADTVTELAQVIVSRGGRFLEAPVSGNQQLSNDGMLVILAAGDRGLYEDCSSCFQAMGKTSFFLGEVGNAAKMMLIVNMVQGSFMATIAEGLTLAQVTGQSQQTLLDILNQGQLASIFLDQKCQNILQGNFKPDFYLKYIQKDLRLAIALGDAVNHPTPMAAAANEVYKRAKALDQSDNDMSAVYRAYIH
modifications: left off: GST, end not stated, kept
B3: NP.d6: deletion of the linker region (residues 152–252); GST-tagged (protein)
chain: MAAVSLRLGDLVWGKLGRYPPWPGKIVNPPKDLKKPRGKKCFFVKFFGTEDHAWIKVEQLKPYHAHKEEMIKINKGKRFQQAVDAVEEFLRRAKGKDQTSSHNSSDDKNRRNSSEERSRPNSGDEKRKLSLSEGKVKKNMGEGKKRVSSGSAADSTAVNGSITPTDKKIGFLGLGLMGSGIVSNLLKMGHTVTVWNRTAEKCDLFIQEGARLGRTPAEVVSTCDITFACVSDPKAAKDLVLGPSGVLQGIRPGKCYVDMSTVDADTVTELAQVIVSRGGRFLEAPVSGNQQLSNDGMLVILAAGDRGLYEDCSSCFQAMGKTSFFLGEVGNAAKMMLIVNMVQGSFMATIAEGLTLAQVTGQSQQTLLDILNQGQLASIFLDQKCQNILQGNFKPDFYLKYIQKDLRLAIALGDAVNHPTPMAAAANEVYKRAKALDQSDNDMSAVYRAYIH
modifications: left off: GST, end not stated, kept
B4: NP.d2: truncation protein containing the linker region, residues 1–252; GST-tagged (protein)
chain: MAAVSLRLGDLVWGKLGRYPPWPGKIVNPPKDLKKPRGKKCFFVKFFGTEDHAWIKVEQLKPYHAHKEEMIKINKGKRFQQAVDAVEEFLRRAKGKDQTSSHNSSDDKNRRNSSEERSRPNSGDEKRKLSLSEGKVKKNMGEGKKRVSSGSSERGSKSPLKRAQEQSPRKRGRPPKDEKDLTIPESSTVKGMMAGPMAAFKWQPTASEPVKDADPHFHHFLLSQTEKPAVCYQAITKKLKICEEETGSTSIQ
modifications: left off: GST, end not stated, kept
B5: NP.d1: PWWP domain, residues 1–150; GST-tagged (protein)
chain: MAAVSLRLGDLVWGKLGRYPPWPGKIVNPPKDLKKPRGKKCFFVKFFGTEDHAWIKVEQLKPYHAHKEEMIKINKGKRFQQAVDAVEEFLRRAKGKDQTSSHNSSDDKNRRNSSEERSRPNSGDEKRKLSLSEGKVKKNMGEGKKRVSSG
modifications: left off: GST, end not stated, kept
B6: NP.d8: residues 188–252 (protein)
chain: TVKGMMAGPMAAFKWQPTASEPVKDADPHFHHFLLSQTEKPAVCYQAITKKLKICEEETGSTSIQ
modifications: left off: GST, end not stated, kept
B7: NP.d4: truncation protein containing the linker region, residues 152–553; GST-tagged (protein)
chain: SERGSKSPLKRAQEQSPRKRGRPPKDEKDLTIPESSTVKGMMAGPMAAFKWQPTASEPVKDADPHFHHFLLSQTEKPAVCYQAITKKLKICEEETGSTSIQAADSTAVNGSITPTDKKIGFLGLGLMGSGIVSNLLKMGHTVTVWNRTAEKCDLFIQEGARLGRTPAEVVSTCDITFACVSDPKAAKDLVLGPSGVLQGIRPGKCYVDMSTVDADTVTELAQVIVSRGGRFLEAPVSGNQQLSNDGMLVILAAGDRGLYEDCSSCFQAMGKTSFFLGEVGNAAKMMLIVNMVQGSFMATIAEGLTLAQVTGQSQQTLLDILNQGQLASIFLDQKCQNILQGNFKPDFYLKYIQKDLRLAIALGDAVNHPTPMAAAANEVYKRAKALDQSDNDMSAVYRAYIH
modifications: left off: GST, end not stated, kept
B8: GST-tagged wild-type NPAC (natural protein, UniProt Q49A26 1-553, looked up)
chain: MAAVSLRLGDLVWGKLGRYPPWPGKIVNPPKDLKKPRGKKCFFVKFFGTEDHAWIKVEQLKPYHAHKEEMIKINKGKRFQQAVDAVEEFLRRAKGKDQTSSHNSSDDKNRRNSSEERSRPNSGDEKRKLSLSEGKVKKNMGEGKKRVSSGSSERGSKSPLKRAQEQSPRKRGRPPKDEKDLTIPESSTVKGMMAGPMAAFKWQPTASEPVKDADPHFHHFLLSQTEKPAVCYQAITKKLKICEEETGSTSIQAADSTAVNGSITPTDKKIGFLGLGLMGSGIVSNLLKMGHTVTVWNRTAEKCDLFIQEGARLGRTPAEVVSTCDITFACVSDPKAAKDLVLGPSGVLQGIRPGKCYVDMSTVDADTVTELAQVIVSRGGRFLEAPVSGNQQLSNDGMLVILAAGDRGLYEDCSSCFQAMGKTSFFLGEVGNAAKMMLIVNMVQGSFMATIAEGLTLAQVTGQSQQTLLDILNQGQLASIFLDQKCQNILQGNFKPDFYLKYIQKDLRLAIALGDAVNHPTPMAAAANEVYKRAKALDQSDNDMSAVYRAYIH
B9: GST-NP.d3 (NPAC residues 152–252, linker region) (domain or fragment, UniProt Q49A26 152-252, looked up)
chain: SERGSKSPLKRAQEQSPRKRGRPPKDEKDLTIPESSTVKGMMAGPMAAFKWQPTASEPVKDADPHFHHFLLSQTEKPAVCYQAITKKLKICEEETGSTSIQ
B10: GST-NP.d2 (NPAC residues 1–252) (domain or fragment, UniProt Q49A26 1-252, looked up)
chain: MAAVSLRLGDLVWGKLGRYPPWPGKIVNPPKDLKKPRGKKCFFVKFFGTEDHAWIKVEQLKPYHAHKEEMIKINKGKRFQQAVDAVEEFLRRAKGKDQTSSHNSSDDKNRRNSSEERSRPNSGDEKRKLSLSEGKVKKNMGEGKKRVSSGSSERGSKSPLKRAQEQSPRKRGRPPKDEKDLTIPESSTVKGMMAGPMAAFKWQPTASEPVKDADPHFHHFLLSQTEKPAVCYQAITKKLKICEEETGSTSIQ
B11: GST-NP.d8 (NPAC residues 188–252) (domain or fragment, UniProt Q49A26 188-252, looked up)
chain: TVKGMMAGPMAAFKWQPTASEPVKDADPHFHHFLLSQTEKPAVCYQAITKKLKICEEETGSTSIQ
B12: GST-NP.d4 (NPAC residues 152–553) (domain or fragment, UniProt Q49A26 152-553, looked up)
chain: SERGSKSPLKRAQEQSPRKRGRPPKDEKDLTIPESSTVKGMMAGPMAAFKWQPTASEPVKDADPHFHHFLLSQTEKPAVCYQAITKKLKICEEETGSTSIQAADSTAVNGSITPTDKKIGFLGLGLMGSGIVSNLLKMGHTVTVWNRTAEKCDLFIQEGARLGRTPAEVVSTCDITFACVSDPKAAKDLVLGPSGVLQGIRPGKCYVDMSTVDADTVTELAQVIVSRGGRFLEAPVSGNQQLSNDGMLVILAAGDRGLYEDCSSCFQAMGKTSFFLGEVGNAAKMMLIVNMVQGSFMATIAEGLTLAQVTGQSQQTLLDILNQGQLASIFLDQKCQNILQGNFKPDFYLKYIQKDLRLAIALGDAVNHPTPMAAAANEVYKRAKALDQSDNDMSAVYRAYIH

Entries after “also recorded” stand apart in the source; their conditions may differ. No end group written: not given here.

The first experiment concerns the target T1, LSD2. Nature of the experiment: GST pull-down of His-LSD2. As to conditions: GST pull-down of purified His-LSD2; SDS-PAGE, Coomassie blue staining. Type of experiment: binding. The method, boiled down:
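GST and GST-tagged wild-type or mutant NPAC proteins (linker-region and binding-site mutants) were used to pull down purified His-LSD2. His-LSD2 in input and bound fractions was resolved by SDS-PAGE and stained with Coomassie blue.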
On to “NP.d7: residues 152–186, containing the AT-hook motif (SERGSKSPLKRAQEQSPRKRGRPPKDEKDLTIPES; also: GST fusion, end not given here)”, for which the “LSD2 binding / interaction” value was “but not NP.d7 (residues 152–186, containing the AT-hook motif, lane 4), was sufficient for LSD2 interaction”.

On to B1, for which the “LSD2 binding / interaction” value is reported as “completely abolished LSD2 binding”.

Regarding B2, the “LSD2 binding / interaction” value was “Neither the PWWP domain (NP.d1) nor the dehydrogenase domain (NP.d5) interacted with LSD2”.

With B3, the “LSD2 binding / interaction” value is reported as “abolished NPAC-LSD2 interaction”.

For the molecule B4, the “LSD2 binding / interaction” value is recorded as “capable of directly interacting with LSD2; also recorded: did not adversely affect LSD2 binding”.

For B5, the “LSD2 binding / interaction” value is recorded as “Neither the PWWP domain (NP.d1) nor the dehydrogenase domain (NP.d5) interacted with LSD2”.

In the case of B6, the “LSD2 binding / interaction” value is reported as “sufficient for LSD2 interaction”.

For B7, the “LSD2 binding / interaction” value is reported as “capable of directly interacting with LSD2; also recorded: did not adversely affect LSD2 binding”.

Another experiment deals with T2, recombinant hexa-His-tagged LSD2. Nature of the experiment: pull-down.
Details: not given
On to B8, for which the binding result was “binds”.

Turning to B9, the binding result is on record as “binds”.

Turning to B10, the binding result was “binds”.

As to B11, the binding result is listed as “binds”.

With B12, the binding result is listed as “binds”.
